Measurements collected from several papers.
Compare with care: the assays were run in different laboratories.
Read-out: enzyme activity
Mode: inhibitor
RET: Proto-oncogene tyrosine-protein kinase receptor Ret (RET, Homo sapiens, UniProt P07949)
RET V804L: Proto-oncogene tyrosine-protein kinase receptor Ret (RET, Homo sapiens, UniProt P07949, V804L)

CCCS(=O)(=O)Nc1ccc(F)c(C(=O)c2c[nH]c3ncc(-c4ccc(Cl)cc4)cc23)c1F  inhibition (RET; 1 µM): < 10%
C=CC(=O)Nc1cc(Nc2nccc(Nc3cc(Cl)c(F)cc3C(C)(C)O)n2)c(OC)cc1N1CC[C@@H](N(C)C)C1  inhibition (RET V804L; 1 µM): 8%
CNCc1ccc(-c2cc(-c3nc(-c4ccc(S(=O)(=O)C(C)C)cc4)cnc3N)on2)cc1  inhibition (RET; 0.4 µM): 22%
COc1cc(-c2cc(-c3ccc(N4CCNCC4)cc3)cnc2N)cc(OC)c1OC  inhibition (RET V804L; 0.1 µM): 2%
COc1cc2ncnc(Nc3ccc(Oc4ccccc4)cc3C)c2cc1OC  inhibition (RET; 1 µM): 34%
CNC(=O)c1cc2c(Oc3ccc(NC(=O)C4(C(=O)Nc5ccc(F)cc5)CC4)cc3)ccnc2cc1OC  inhibition (RET V804L; radiometric; 1 µM): 90%
CC/C(=N\NC(=O)NCc1cccc(O)c1)c1ccc(O)c(C)c1O  inhibition (Proto-oncogene tyrosine-protein kinase receptor Ret (RET, Homo sapiens, UniProt P07949, M918T); 0.1 µM): 1.1%
COc1cc2ncnc(Nc3ccc(Oc4ccccc4)c(C)c3C)c2cc1OC  inhibition (Proto-oncogene tyrosine-protein kinase receptor Ret (RET, Homo sapiens, UniProt P07949, Y791F); 1 µM): 31%
